# Experimental data from different studies.
# Cell line: MDA-MB-231
# Read-out: cell growth or viability
Structure (SMILES),assay,conditions,endpoint,result
C=CCNC(=S)NNC(=O)COc1ccc2c(C)c(CC)c(=O)oc2c1C,MTT,500 µg/mL,viability,3%
O=C(CCc1ccccc1)Nc1cc(-c2ccnc(N3CCC(O)CC3)c2)ccn1,MTT,5 µM,inhibition,78.9%
CC(=NNC(=O)COc1ccc2c(C)c(Cc3ccccc3)c(=O)oc2c1C)c1ccc(Br)cc1,MTT,31.25 µg/mL,viability,48.2%
C[C@@H]1CC[C@@H]([C@](C)(O)CNCc2ccccc2)[C@H](OCc2ccccc2)C1,MTT,"10 µM, 72 h",inhibition,76.8%
O=[N+]([O-])c1ccc2c(c1)S(=O)(=O)C=C2,ATP luminescence,72 h,IC50,1300 nM
CCc1c(C)c2ccc(OCc3nnc(S)n3N)c(C)c2oc1=O,MTT,1000 µg/mL,viability,5.38%
Nc1ccccc1NC(=O)c1ccc(CNC(=O)OCc2cccnc2)cc1,MTT,48 h,IC50,2930 nM
Cc1c(Cc2ccccc2)c(=O)oc2c(C)c(OCC(=O)NN=Cc3ccco3)ccc12,MTT,31.25 µg/mL,viability,15.3%
O=C(C=Cc1ccccc1)Nc1cc(-c2ccnc(N3CCC(O)CC3)c2)ccn1,MTT,72 h,IC50,3 nM
C[C@@H]1CC[C@@H]([C@@](O)(CNCc2cccc3ccccc23)COCc2ccccc2)[C@H](OCc2ccccc2)C1,MTT,"30 µM, 72 h",inhibition,91.2%
COc1cc2c3c(n(CCCNC(C)C)c(=O)c2cc1OC)-c1nc2c(cc1C3=O)OCO2,MTS,72 h,IC50,644 nM
COc1ccc(CNC[C@](O)(COCc2ccc(OC)cc2)[C@@H]2CC[C@@H](C)C[C@H]2OCc2ccc(OC)cc2)cc1,MTT,"30 µM, 72 h",inhibition,98.8%
Cc1c(Cc2ccccc2)c(=O)oc2c(C)c(OCC(=O)NN=Cc3ccc(Cl)cc3)ccc12,MTT,62.5 µg/mL,viability,47.1%
C=CC(=O)c1cccnc1Nc1cccc(C(F)(F)F)c1,SRB,48 h,GI50,14600 nM
COc1ccc(CNC[C@@](C)(O)[C@@H]2CC[C@@H](C)C[C@H]2OCc2ccccc2)cc1,MTT,"10 µM, 72 h",inhibition,45.7%
Cc1cc(NC(=O)C=Cc2ccccc2)cc(-c2ccnc(N3CCOCC3)c2)c1,MTT,5 µM,inhibition,17.7%
COc1ccc(COC[C@@](O)(CNCc2ccc(F)cc2)[C@@H]2CC[C@@H](C)C[C@H]2OCc2ccc(OC)cc2)cc1,MTT,"10 µM, 72 h",inhibition,91.7%
Cc1c(Cc2ccccc2)c(=O)oc2c(C)c(OCC(=O)NN=Cc3ccccc3)ccc12,MTT,62.5 µg/mL,viability,17.6%
Cc1cccc(/C=C/C(=O)Nc2cccc(-c3ccnc(N4CCC(O)CC4)c3)c2)c1,MTT,5 µM,inhibition,63.5%
C[C@@H]1CC[C@@H]([C@@](O)(CNCc2ccccc2)COCc2ccccc2)[C@H](OCc2ccccc2)C1,MTT,"30 µM, 72 h",inhibition,97%
